Data: ChEMBL document CHEMBL2440062, “New nucleotide-competitive non-nucleoside inhibitors of terminal deoxynucleotidyl transferase: discovery, characterization, and crystal structure in complex with the target” (J Med Chem, 2013)
Activity calls are given as the source filed them. The calls are words filed in the database; no cut-off is given here.

Experiments:
[1] = molecular target: T1, DNA polymerase lambda (Homo sapiens) (UniProt Q9UGP5); assay: Inhibition of human recombinant full length DNA polymerase lambda TdT-like activity using [3H]dNTP as substrate after 10 mins by scintillation counting analysis
T1 sequence (whole entry): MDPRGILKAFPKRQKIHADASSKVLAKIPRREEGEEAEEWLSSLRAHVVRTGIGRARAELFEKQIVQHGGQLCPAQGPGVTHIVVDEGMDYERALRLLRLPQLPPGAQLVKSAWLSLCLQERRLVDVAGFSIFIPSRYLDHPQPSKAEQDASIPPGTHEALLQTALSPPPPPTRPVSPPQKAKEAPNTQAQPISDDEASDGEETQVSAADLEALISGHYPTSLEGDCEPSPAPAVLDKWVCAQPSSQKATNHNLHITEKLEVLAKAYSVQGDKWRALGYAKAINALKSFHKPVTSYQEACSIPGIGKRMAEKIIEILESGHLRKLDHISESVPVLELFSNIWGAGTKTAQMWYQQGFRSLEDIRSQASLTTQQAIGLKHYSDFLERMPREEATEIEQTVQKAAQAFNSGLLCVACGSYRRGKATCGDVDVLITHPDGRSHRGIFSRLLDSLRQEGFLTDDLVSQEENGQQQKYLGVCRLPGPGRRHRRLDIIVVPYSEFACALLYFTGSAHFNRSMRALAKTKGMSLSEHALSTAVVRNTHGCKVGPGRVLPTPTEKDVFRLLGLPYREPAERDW
Procedure, shortened: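 Full-length recombinant human pol λ (>90% pure) was tested for template-independent activity. Acid-insoluble radioactivity was counted, and ID50 came from dose–response fitting.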

[2] = molecular target: T2, DNA nucleotidylexotransferase (Homo sapiens, UniProt P04053); assay: Non-competitive inhibition of human TdT using 3'-OH as substrate
T2 sequence (P04053 whole entry): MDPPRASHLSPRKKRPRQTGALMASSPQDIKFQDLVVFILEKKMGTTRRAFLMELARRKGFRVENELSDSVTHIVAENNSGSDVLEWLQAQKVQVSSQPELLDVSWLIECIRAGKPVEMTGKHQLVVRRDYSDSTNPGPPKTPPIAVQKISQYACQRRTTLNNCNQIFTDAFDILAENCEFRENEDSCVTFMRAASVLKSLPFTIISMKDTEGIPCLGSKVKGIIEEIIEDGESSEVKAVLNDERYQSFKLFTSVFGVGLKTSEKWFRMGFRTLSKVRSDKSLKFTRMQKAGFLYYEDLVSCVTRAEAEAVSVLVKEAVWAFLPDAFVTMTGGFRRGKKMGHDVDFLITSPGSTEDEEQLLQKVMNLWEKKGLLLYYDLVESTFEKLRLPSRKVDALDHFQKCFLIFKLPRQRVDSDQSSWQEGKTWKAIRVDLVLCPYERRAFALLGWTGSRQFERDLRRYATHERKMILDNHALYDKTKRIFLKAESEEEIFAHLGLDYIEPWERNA

[3] = species on record: Homo sapiens; assay: Binding affinity to human TdT/DNA binary complex
Procedure, shortened: (§1)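 Association (kon) and dissociation (koff) rates measured for binding to binary enzyme–DNA and ternary enzyme–DNA–dNTP complexes of TdT.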

[4] = molecular target: T1, DNA polymerase lambda (Homo sapiens); assay: Inhibition of human recombinant full length DNA polymerase lambda using [3H]dTTP as substrate and 10 poly(dA)/oligo(dT) as template-primer after 15 mins by scintillation counting analysis
Procedure, shortened: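 Recombinant full-length human pol λ at 50 nM was assayed with 0.2 μM poly(dA)/oligo(dT)10:1 (3′-OH ends) and 5 μM [3H]dTTP (5 Ci/mmol). Incubation was 15 min at 37 °C. TCA precipitates were scintillation counted.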

[5] = molecular target: T2, DNA nucleotidylexotransferase; assay: Inhibition of human recombinant TdT using [3H]dNTP as substrate after 10 mins by scintillation counting analysis
Procedure, shortened: (§2)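 TdT was from Trevigen. TCA-precipitated radioactivity was counted. ID50 came from dose–response fitting. For kinetics, DNA or dNTP was varied at increasing inhibitor, and Ki was obtained via Cheng–Prusoff for a competitive model.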

[6] = test system: HeLa; assay: Cytotoxicity against TdT-deficient human HeLa cells assessed as growth inhibition after 24 to 48 hrs by MTT assay; assay type: cell-based
Procedure, shortened: (§3)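 MOLT-4 cells were grown in RPMI-1640 and HeLa cells in DMEM, with 10% FCS at 37 °C. Cells were seeded at 10^5 per well, given 24 h to attach, then exposed to compounds (0.1–100 range) for 24 or 48 h. MTT at 1 mg/mL was added for 2 h at 37 °C, formazan was dissolved in DMSO, and absorbance read at 550 nm versus 0.5% DMSO vehicle. IC50 was obtained by regression, in triplicate.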

[7] = test system: MOLT-4; assay: Cytotoxicity against human MOLT4 cells overexpressing TdT assessed as growth inhibition after 24 to 48 hrs by MTT assay; assay type: functional, cell-based; procedure, shortened: as §3
[8] = molecular target: T2, DNA nucleotidylexotransferase; assay: Competitive inhibition of human TdT using TTP as substrate; procedure, shortened: as §2
[9] = molecular target: DNA polymerase beta (Homo sapiens, UniProt P06746); assay: Inhibition of human recombinant DNA polymerase beta
[10] = species on record: Homo sapiens; assay: Binding affinity to human TdT/DNA/dNTP ternary complex; procedure, shortened: as §1
[11] = test system: MOLT-4; assay: Induction of apoptosis in human MOLT4 cells overexpressing TdT assessed as caspase-3 cleavage by Western blot analysis; assay type: functional, cell-based
Procedure, shortened: (§4)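 1 × 10^6 cells were incubated with or without compound, then lysed in cold buffer (50 mM Tris, 150 mM NaCl, 10 mM EDTA, 1% Triton) with protease inhibitors. Equal protein was run on 8–12% SDS-PAGE and blotted to nitrocellulose. Membranes were probed overnight at 4 °C with antibodies to cyclin E2, cyclin A, p53 or caspase 3, detected by HRP/ECL, and normalized to actin by densitometry.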

[12] = test system: MOLT-4; assay: Downregulation of cyclin A protein expression in human MOLT4 cells overexpressing TdT at 30 to 50 uM by Western blot analysis; assay type: functional, cell-based; procedure, shortened: as §4
[13] = test system: MOLT-4; assay: Upregulation of p53 protein expression in human MOLT4 cells overexpressing TdT at IC50 after 30 hrs by Western blot analysis; assay type: functional, cell-based; procedure, shortened: as §4
[14] = test system: HeLa; assay: Cell cycle arrest in TdT-deficient human HeLa cells at 30 uM after 24 hrs by propidium iodide staining-based FACS flow cytometric analysis; assay type: ADME
Procedure, shortened: (§5)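 Cells at 2.5 × 10^5 cells/mL were treated 24 h with compound or vehicle. They were washed in PBS, trypsinized, and stained 30 min at 4 °C in the dark with 0.1% sodium citrate, 0.1% Triton X-100 and propidium iodide. Analysis was by FACScan flow cytometry, giving the percentage of cells in G0/G1, S and G2/M.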

[15] = test system: MOLT-4; assay: Cell cycle arrest in human MOLT4 cells overexpressing TdT assessed as accumulation at S phase at 30 uM after 24 hrs by propidium iodide staining-based FACS flow cytometric analysis relative to vehicle-treated control; assay type: functional; procedure, shortened: as §5
[16] = test system: MOLT-4; assay: Cell cycle arrest in human MOLT4 cells overexpressing TdT assessed as decrease of cells in G1 phase at 30 uM after 24 hrs by propidium iodide staining-based FACS flow cytometric analysis relative to vehicle-treated control; assay type: functional; design: scale not given: the % may be the effect or the level left; procedure, shortened: as §5
[17] = test system: HeLa; assay: Induction of apoptosis in TdT-deficient human HeLa cells assessed as caspase-3 cleavage by Western blot analysis; assay type: cell-based; procedure, shortened: as §4
[18] = test system: HeLa; assay: Cell cycle arrest in TdT-deficient human HeLa cells assessed as accumulation at G1 phase at 30 uM after 24 hrs by propidium iodide staining-based FACS flow cytometric analysis relative to vehicle-treated control; assay type: ADME; procedure, shortened: as §5
[19] = test system: HeLa; assay: Cell cycle arrest in TdT-deficient human HeLa cells assessed as decrease of cells in G2 phase at 30 uM after 24 hrs by propidium iodide staining-based FACS flow cytometric analysis relative to vehicle-treated control; assay type: ADME; design: scale not given: the % may be the effect or the level left; procedure, shortened: as §5
[20] = test system: HeLa; assay: Downregulation of cyclin E protein expression in TdT-deficient human HeLa cells at 30 uM by Western blot analysis; assay type: ADME, cell-based; procedure, shortened: as §4
[21] = test system: MOLT-4; assay: Downregulation of cyclin E protein expression in human MOLT4 cells overexpressing TdT at 30 uM by Western blot analysis; assay type: functional, cell-based; procedure, shortened: as §4
[22] = test system: MOLT-4; assay: Cell cycle arrest in human MOLT4 cells overexpressing TdT assessed as decrease of cells in G2 phase at 30 uM after 24 hrs by propidium iodide staining-based FACS flow cytometric analysis relative to vehicle-treated control; assay type: functional; design: scale not given: the % may be the effect or the level left; procedure, shortened: as §5
[23] = test system: MOLT-4; assay: Cell cycle arrest in human MOLT4 cells overexpressing TdT assessed as accumulation at G1 phase at 30 uM after 24 hrs by propidium iodide staining-based FACS flow cytometric analysis relative to vehicle-treated control; assay type: functional; procedure, shortened: as §5
[24] = test system: MOLT-4; assay: Downregulation of cyclin A protein expression in human MOLT4 cells overexpressing TdT at 30 uM by Western blot analysis; assay type: functional, cell-based; procedure, shortened: as §4

SMILES	ID50 [1]	ID50 [4]	ID50 [5]	IC50 [6]	IC50 [7]	IC50 [9]	further results
O=C(/C=C/c1cc(C(=O)c2ccccc2F)c[nH]1)CC(=O)C(=O)O	27 µM	> 40 µM	1.7 µM	> 40 µM	20 µM	> 40 µM	Ki [2]: 0.4 µM; inhibition [3]: Active; Ki [8]: 0.5 µM; inhibition [10]: inactive
O=C(/C=C/c1cn(Cc2ccc(O)cc2)c2ccccc12)CC(=O)C(=O)O	> 40 µM	> 40 µM	0.9 µM	> 40 µM	20 µM	> 40 µM	Ki [2]: 0.5 µM; inhibition [3]: Active; Ki [8]: 0.45 µM; inhibition [10]: inactive
CCOC(=O)C(=O)CC(=O)/C=C/c1cc(C(=O)c2ccc(C#N)cc2)c[nH]1	> 40 µM	> 40 µM	4.7 µM	> 40 µM	30 µM	> 40 µM	Activity [11]: Active; Ki [2]: 1.7 µM; inhibition [3]: Active; Activity [12]: Active; Activity [13]: Active; Activity [14]: Non-toxic; Ki [8]: 1.5 µM; Activity [15]: 44%; Activity [16]: 30%; inhibition [10]: inactive; Activity [17]: Non-toxic
CCCn1cc(/C=C/C(=O)CC(=O)C(=O)O)c2ccccc21	> 40 µM	> 40 µM	3.1 µM	> 40 µM	50 µM	> 40 µM	
CCCCn1cc(/C=C/C(=O)CC(=O)C(=O)O)c2ccccc21	> 40 µM	> 40 µM	26 µM	30 µM	30 µM	> 40 µM	Activity [18]: 20%; Activity [19]: 10%; Activity [20]: Toxic; Activity [21]: Active; Activity [22]: 10%; Activity [23]: 20%
O=C(/C=C/c1cc(C(=O)c2ccccc2)cn1Cc1ccc(F)cc1)CC(=O)C(=O)O	> 40 µM	> 40 µM	9.5 µM	> 40 µM	9 µM	40 µM	Activity [11]: Active; Activity [13]: Active; Activity [24]: Active; Activity [14]: Non-toxic; Activity [15]: 44%; Activity [16]: 30%; Activity [17]: Non-toxic
CCOC(=O)C(=O)CC(=O)/C=C/c1cc(C(=O)c2ccccc2F)c[nH]1	27 µM	> 40 µM	20 µM	> 40 µM	15 µM	> 40 µM	
C=C(C)Cn1cc(/C=C/C(=O)CC(=O)C(=O)O)c2ccccc21	40 µM	> 40 µM	2.5 µM	40 µM	40 µM	> 40 µM	
CN(C)C(=O)Cn1cc(/C=C/C(=O)CC(=O)C(=O)O)c2ccccc21	40 µM	> 40 µM	8.9 µM	> 40 µM	> 40 µM	> 40 µM	
N#Cc1ccc(Cn2cc(/C=C/C(=O)CC(=O)C(=O)O)c3ccccc32)cc1	34 µM	> 40 µM	1.4 µM	> 40 µM	> 40 µM	40 µM	
O=C(/C=C/c1cn(-c2ccc(Cl)cc2)c2ccccc12)CC(=O)C(=O)O	> 40 µM	9 µM	31 µM	> 40 µM	27 µM	> 40 µM	
O=C(/C=C/c1cn(Cc2ccc(Cl)cc2)c2ccccc12)CC(=O)C(=O)O	> 40 µM	> 40 µM	10 µM	> 40 µM	19 µM	> 40 µM	
CC(C)=Cn1cc(/C=C/C(=O)CC(=O)C(=O)O)c2ccccc21	9 µM	> 40 µM	13.8 µM	> 40 µM	30 µM	> 40 µM	
